# Experimental data published in ChEMBL document CHEMBL4414601 (J Med Chem, 2019).
# Calls of active or inactive are those of the source. The calls are words filed in the database; no cut-off is given here.
# Legend:
# Plasmodium falciparum [1] = assay: Antiplasmodial activity against […] of Plasmodium falciparum NF54 assessed as reduction in female gametocytes activation preincubated for 48 hrs followed by gametocytes activation and measured after 24 hrs by fluorescence based automated inverted microscopic analysis; format: functional, organism-based
# Summary of the method: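 NF54 gametocytes were activated by lowered temperature plus ookinete medium with xanthurenic acid and anti-Pfs25-Cy3 antibody (1/2000 final dilution). Cultures were then kept at 26 °C for 24 h in the dark. Activated females were counted by Cy3 anti-Pfs25 fluorescence, with events gated on size, roundness and fluorescence intensity.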
# L929 = assay: Cytotoxicity against mouse L929 cells assessed as reduction in viability by dual luciferase reporter gene assay; format: ADME, cell-based
# [2] = Clearance in rat liver microsomes at 0.5 uM measured up to 45 mins in presence of NADPH by HPLC-MS/MS analysis; format: ADME, Microsome
# [3] = target: Voltage-gated inwardly rectifying potassium channel KCNH2 (Homo sapiens, UniProt Q12809); assay: Inhibition of human ERG expressed in CHO cells by Q-patch clamp assay
# [4] = Lipophilicity, LogD of compound by reverse phase HPLC analysis
# [5] = Clearance in human liver microsomes at 0.5 uM measured up to 45 mins in presence of NADPH by HPLC-MS/MS analysis; format: ADME, Microsome
# [6] = Clearance in mouse liver microsomes at 0.5 uM measured up to 45 mins in presence of NADPH by HPLC-MS/MS analysis; format: ADME, Microsome
# [7] = Permeability of compound by PAMPA
# [8] = Aqueous solubility of compound; settings: buffer
# Plasmodium falciparum [9] = assay: Antiplasmodial activity against Plasmodium falciparum 3D7A erythrocytic stage assessed as reduction in [3H]hypoxanthine incorporation preincubated for 24 hrs followed by [3H]hypoxanthine addition and measured after 24 hrs by microbeta scintillation counting method; format: functional, organism-based
# Summary of the method: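 Nine threefold serial dilutions from 5 μM top concentration. Incubated 24 h at 37 °C under 5% CO2/5% O2/90% N2, then 0.2 μCi [3H]-hypoxanthine per well for another 24 h. Cells harvested on glass fibre filters and counted. Data normalized to compound-free parasitized RBCs; IC50 fitted.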
# Plasmodium falciparum [10] = assay: Antiplasmodial activity against […] of Plasmodium falciparum NF54 assessed as reduction in male gametocytes activation preincubated for 48 hrs followed by gametocytes activation and measured after 24 hrs by fluorescence based automated inverted microscopic analysis; format: functional, organism-based
# Summary of the method: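 Gametocyte activation was triggered by reduced temperature and ookinete medium containing xanthurenic acid. Male exflagellation centres were detected from a 10-frame video, scoring pixel changes caused by flagellar movement shifting surrounding cells.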
# Plasmodium falciparum [11] = assay: (§1) Antiplasmodial activity against Plasmodium falciparum 3D7A asexual erythrocytic stage assessed as reduction in [3H]hypoxanthine incorporation preincubated for 48 hrs followed by [3H]hypoxanthine addition and measured after 24 hrs by microbeta scintillation counting method; format: functional, organism-based
# Plasmodium falciparum [12] = assay: as §1, with “3D7A harboring with PKG T618Q mutant” for “3D7A”; format: functional, organism-based
# Plasmodium falciparum [13] = assay: Antiplasmodial activity against Plasmodium falciparum 3D7A erythrocytic stage assessed as reduction in [3H]hypoxanthine incorporation preincubated for 24 to 120 hrs followed by subculture in absence of compound and measured after 21 to 28 days by microbeta scintillation counting method; format: functional, organism-based
# Summary of the method: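 P. falciparum 3D7A cultures were drug-exposed for 120 h, with samples taken every 24 h (24, 48, 72, 96 and 120 h). Viable parasites were quantified by limiting dilution, counting wells with growth after 21 and 28 days by [3H]-hypoxanthine incorporation.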
# Plasmodium falciparum [14] = assay: as §1, with “3D7A harboring with PKG T618Q mutant” for “3D7A”, “72” for “48”; format: functional, organism-based
# [15] = target: cGMP-dependent protein kinase (Plasmodium falciparum, UniProt W7JX98); assay: Inhibition of Plasmodium falciparum full length N-terminal His-tagged PKG expressed in Escherichia coli RosettaTM 2(DE3) pLysS cells using FAM-GRTGRRNSI-NH2 as substrate preincubated for 30 mins followed by ATP addition and measured after 30 mins by microfluidic mobility shift assay
# [16] = Binding affinity to GSK3 in Plasmodium falciparum 3D7 blood stage extract incubated for 1 hr by kinobeads based pull down assay; settings: read-out: Kd(app)
# Summary of the method: (§2)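 The free compound competed over six concentrations from 0.08 to 20 μM. Proteins were digested by a modified SP3 protocol, labelled with TMT 10-plex and quantified by LC-MS/MS. Apparent Kd was derived from IC50 corrected for bead depletion. Two independent experiments were run.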
# [17] = target: T1, Calcium-dependent protein kinase 4 (Plasmodium falciparum (isolate 3D7), UniProt Q8IBS5); assay: Binding affinity to CDPK4 in Plasmodium falciparum 3D7 blood stage extract incubated for 1 hr in presence of ATP-competitive kinase inhibitor by kinobeads based pull down assay; settings: read-out: Kd(app)
# T1 sequence (Q8IBS5 whole entry): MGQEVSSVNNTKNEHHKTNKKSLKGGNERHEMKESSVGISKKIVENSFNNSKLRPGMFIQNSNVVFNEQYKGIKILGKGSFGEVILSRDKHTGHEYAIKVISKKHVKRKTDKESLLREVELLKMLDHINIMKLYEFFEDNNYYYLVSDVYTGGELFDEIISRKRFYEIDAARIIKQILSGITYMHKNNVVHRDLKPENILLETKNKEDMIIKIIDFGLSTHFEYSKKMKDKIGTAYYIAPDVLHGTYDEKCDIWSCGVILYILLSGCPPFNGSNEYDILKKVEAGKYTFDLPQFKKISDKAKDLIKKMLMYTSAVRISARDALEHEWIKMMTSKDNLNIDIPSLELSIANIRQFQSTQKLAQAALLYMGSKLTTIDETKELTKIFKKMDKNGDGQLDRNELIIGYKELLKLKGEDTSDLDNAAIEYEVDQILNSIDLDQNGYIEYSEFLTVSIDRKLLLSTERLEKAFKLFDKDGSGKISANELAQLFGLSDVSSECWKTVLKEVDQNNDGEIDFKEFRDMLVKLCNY
# Summary of the method: (§3)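 Chemoproteomic competition used kinobeads or Sepharose beads derivatized with ligand at 1 mM. Free compound was tested at six concentrations between 0.08 and 20 μM, in two independent experiments. Proteins were SP3-digested, TMT 10-plex labelled and measured by LC-MS/MS. IC50s came from competition curves, and apparent Kd was corrected for protein depletion by the beads.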
# [18] = Binding affinity to SRPK2 in Plasmodium falciparum 3D7 blood stage extract incubated for 1 hr in presence of ATP-competitive kinase inhibitor by kinobeads based pull down assay; settings: read-out: Kd(app); summary of the method: as §2
# [19] = Binding affinity to GSK3 in Plasmodium falciparum 3D7 blood stage extract incubated for 1 hr in presence of ATP-competitive kinase inhibitor by kinobeads based pull down assay; settings: read-out: Kd(app); summary of the method: as §2
# Casein kinase I = target: T2, Casein kinase I (Plasmodium falciparum (isolate 3D7), UniProt Q8IHZ9); assay: Binding affinity to CK1 in Plasmodium falciparum 3D7 blood stage extract incubated for 1 hr by kinobeads based pull down assay; settings: read-out: Kd(app)
# T2 sequence (Q8IHZ9 whole entry): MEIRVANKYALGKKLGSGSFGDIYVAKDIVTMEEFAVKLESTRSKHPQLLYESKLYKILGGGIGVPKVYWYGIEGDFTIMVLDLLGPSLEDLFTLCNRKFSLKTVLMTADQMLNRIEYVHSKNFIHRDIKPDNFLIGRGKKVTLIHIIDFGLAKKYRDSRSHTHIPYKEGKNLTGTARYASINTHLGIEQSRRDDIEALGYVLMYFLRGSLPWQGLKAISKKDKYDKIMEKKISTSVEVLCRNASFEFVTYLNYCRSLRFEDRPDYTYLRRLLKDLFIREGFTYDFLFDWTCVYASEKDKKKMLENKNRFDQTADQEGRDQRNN
# Summary of the method: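 Chemoproteomic competition binding: Sepharose beads derivatized at 1 mM with the immobilized ligand (kinobeads prepared likewise). Free compound competed at six concentrations, 0.08–20 μM. Proteins were SP3-digested, TMT 10-plex labelled and quantified by LC-MS/MS on an Orbitrap. IC50 from the competition curve; apparent Kd corrected for protein depletion by the beads. Two independent experiments.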
# [20] = target: T1, Calcium-dependent protein kinase 4; assay: Binding affinity to CDPK4 in Plasmodium falciparum 3D7 blood stage extract incubated for 1 hr by kinobeads based pull down assay; settings: read-out: Kd(app); summary of the method: as §3
# [21] = target: T3, Calcium-dependent protein kinase 1 (Plasmodium falciparum, UniProt P62344); assay: Binding affinity to CDPK1 in Plasmodium falciparum 3D7 blood stage extract incubated for 1 hr by kinobeads based pull down assay; settings: read-out: Kd(app); summary of the method: as §3
# [22] = tested on: Plasmodium falciparum 3D7
# [23] = target: T3, Calcium-dependent protein kinase 1; assay: Binding affinity to CDPK1 in Plasmodium falciparum 3D7 blood stage extract incubated for 1 hr in presence of ATP-competitive kinase inhibitor by kinobeads based pull down assay; settings: read-out: Kd(app); summary of the method: as §3
# Voltage-gated inwardly rectifying potassium channel KCNH2, sequence (Q12809 whole entry): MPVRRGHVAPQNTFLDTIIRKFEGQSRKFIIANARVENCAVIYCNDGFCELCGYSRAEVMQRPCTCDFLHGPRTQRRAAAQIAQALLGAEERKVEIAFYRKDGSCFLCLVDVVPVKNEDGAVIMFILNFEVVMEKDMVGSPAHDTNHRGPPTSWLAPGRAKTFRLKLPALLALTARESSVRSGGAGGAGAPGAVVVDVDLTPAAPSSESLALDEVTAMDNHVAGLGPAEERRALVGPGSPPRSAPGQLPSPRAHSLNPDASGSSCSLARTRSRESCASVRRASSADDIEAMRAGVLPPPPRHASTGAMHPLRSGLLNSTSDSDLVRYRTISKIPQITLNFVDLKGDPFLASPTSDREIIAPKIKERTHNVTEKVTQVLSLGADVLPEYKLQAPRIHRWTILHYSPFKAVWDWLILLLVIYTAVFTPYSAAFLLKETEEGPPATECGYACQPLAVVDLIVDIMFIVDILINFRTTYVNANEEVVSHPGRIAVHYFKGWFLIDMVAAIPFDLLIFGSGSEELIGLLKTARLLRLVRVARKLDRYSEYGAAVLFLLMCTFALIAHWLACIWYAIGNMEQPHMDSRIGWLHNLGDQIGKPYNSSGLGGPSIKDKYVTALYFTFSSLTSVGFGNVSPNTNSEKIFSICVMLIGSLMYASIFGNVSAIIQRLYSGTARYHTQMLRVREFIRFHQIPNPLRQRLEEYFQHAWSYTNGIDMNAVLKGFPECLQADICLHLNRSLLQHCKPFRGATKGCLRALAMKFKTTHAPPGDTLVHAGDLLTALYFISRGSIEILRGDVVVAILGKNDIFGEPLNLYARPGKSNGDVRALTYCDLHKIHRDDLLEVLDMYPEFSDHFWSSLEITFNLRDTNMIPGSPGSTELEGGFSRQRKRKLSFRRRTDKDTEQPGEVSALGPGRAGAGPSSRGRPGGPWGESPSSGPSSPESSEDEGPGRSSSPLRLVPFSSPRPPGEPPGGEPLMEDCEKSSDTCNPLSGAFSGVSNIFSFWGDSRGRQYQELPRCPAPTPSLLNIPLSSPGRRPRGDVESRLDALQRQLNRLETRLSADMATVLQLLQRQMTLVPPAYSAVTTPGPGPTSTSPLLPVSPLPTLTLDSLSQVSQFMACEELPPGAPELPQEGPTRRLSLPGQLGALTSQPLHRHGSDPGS
# T3 sequence (P62344 whole entry): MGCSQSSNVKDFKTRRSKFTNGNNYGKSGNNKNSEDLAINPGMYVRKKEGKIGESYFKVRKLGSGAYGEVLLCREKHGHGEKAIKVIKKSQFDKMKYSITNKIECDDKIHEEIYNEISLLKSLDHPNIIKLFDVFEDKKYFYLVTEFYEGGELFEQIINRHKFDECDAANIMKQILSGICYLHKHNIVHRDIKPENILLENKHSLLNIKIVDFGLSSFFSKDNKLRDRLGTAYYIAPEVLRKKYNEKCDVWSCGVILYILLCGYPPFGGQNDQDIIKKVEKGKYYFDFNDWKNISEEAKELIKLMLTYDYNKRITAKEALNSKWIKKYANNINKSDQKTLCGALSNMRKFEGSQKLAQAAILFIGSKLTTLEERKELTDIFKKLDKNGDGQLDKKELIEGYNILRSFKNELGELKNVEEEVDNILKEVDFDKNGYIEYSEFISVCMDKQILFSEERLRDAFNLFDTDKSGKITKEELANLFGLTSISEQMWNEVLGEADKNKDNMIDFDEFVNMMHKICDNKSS
# cGMP-dependent protein kinase, sequence (W7JX98 whole entry): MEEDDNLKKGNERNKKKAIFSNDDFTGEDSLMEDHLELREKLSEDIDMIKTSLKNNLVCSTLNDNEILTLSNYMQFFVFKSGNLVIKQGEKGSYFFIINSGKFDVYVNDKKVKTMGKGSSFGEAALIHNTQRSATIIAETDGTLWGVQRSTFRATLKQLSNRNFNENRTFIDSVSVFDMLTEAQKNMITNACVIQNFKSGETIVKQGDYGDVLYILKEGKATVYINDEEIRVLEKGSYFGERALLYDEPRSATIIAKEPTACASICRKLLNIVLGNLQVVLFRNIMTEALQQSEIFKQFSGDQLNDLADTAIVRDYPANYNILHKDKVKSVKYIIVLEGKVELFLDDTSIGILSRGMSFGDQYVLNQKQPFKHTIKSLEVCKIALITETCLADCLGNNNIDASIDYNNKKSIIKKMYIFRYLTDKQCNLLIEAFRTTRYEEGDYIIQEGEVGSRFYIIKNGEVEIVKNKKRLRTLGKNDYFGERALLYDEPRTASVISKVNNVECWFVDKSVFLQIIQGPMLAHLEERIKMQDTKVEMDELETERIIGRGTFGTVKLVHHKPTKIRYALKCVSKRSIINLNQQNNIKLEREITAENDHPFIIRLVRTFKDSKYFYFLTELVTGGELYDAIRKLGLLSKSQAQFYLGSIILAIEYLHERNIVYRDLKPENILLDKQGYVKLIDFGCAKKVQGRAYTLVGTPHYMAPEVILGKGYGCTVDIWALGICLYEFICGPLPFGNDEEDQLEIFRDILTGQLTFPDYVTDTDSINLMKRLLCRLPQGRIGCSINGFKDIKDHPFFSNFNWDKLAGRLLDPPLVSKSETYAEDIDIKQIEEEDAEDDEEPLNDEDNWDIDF
Structure (SMILES),EC50 (L929),CLH [2],IC50 [3],chromatographic logD [4],CLH [5],CLH [6],Papp [7],solubility [8],EC50 (Plasmodium falciparum [9]),Activity (Plasmodium falciparum [13]),other results
Fc1ccc(-c2nc(C3CCNCC3)sc2-c2ccnc(Nc3nncs3)n2)cc1,2800 nM,0.46 mL/min/g,2500 nM,1.82,0.55 mL/min/g,0.67 mL/min/g,< 1 ×10⁻⁶ cm/s,66 µM,1020 nM,–,EC50 (Plasmodium falciparum [1]): 380 nM; EC50 (Plasmodium falciparum [10]): 140 nM
CN1CCC(c2nc(-c3ccc(F)c(NS(C)(=O)=O)c3)c(-c3ccnc(NCC4CC4)n3)s2)CC1,17000 nM,6.22 mL/min/g,1340 nM,3.2,0.49 mL/min/g,1.32 mL/min/g,34 ×10⁻⁶ cm/s,311 µM,1020 nM,inactive,EC50 (Plasmodium falciparum [11]): 1020 nM; EC50 (Plasmodium falciparum [12]): > 5000 nM; EC50 (Plasmodium falciparum [14]): 3900 nM
Cc1cc(Nc2nccc(-c3sc(C4CCNCC4)nc3-c3ccc(F)cc3)n2)on1,2300 nM,–,–,2.61,–,–,12 ×10⁻⁶ cm/s,66 µM,2650 nM,–,IC50 [15]: 3 nM
Cc1cc(Nc2nccc(-c3sc(C4CCNCC4)nc3C3CC3)n2)ccn1,8900 nM,1.18 mL/min/g,–,1.99,0.4 mL/min/g,0.87 mL/min/g,18 ×10⁻⁶ cm/s,342 µM,270 nM,Active,–
Cc1cc(Nc2nccc(-c3sc(C4CCNCC4)nc3CN3CCCCC3)n2)ccn1,20000 nM,–,–,–,–,–,1 ×10⁻⁶ cm/s,–,190 nM,Active,–
Fc1ccc(-c2nc(C3CCNCC3)sc2-c2ccnc(NCCN3CCSCC3)n2)cc1,15100 nM,–,–,2.84,–,–,31 ×10⁻⁶ cm/s,491 µM,4030 nM,–,Kd [16]: 5300 nM; Kd [17]: 60 nM; Kd [18]: > 20000 nM; Kd [19]: 5300 nM; Kd (Casein kinase I): 1500 nM; Kd [20]: 60 nM; Kd [21]: 2100 nM; Kd(app) [22]: inactive; Kd [23]: 2100 nM
